A short description of series [1]: Metal chelating activity of the compound assessed as formation of Cu2+-compound complex by measuring red shift in maximum absorption at 37.5 uM after 30 mins by UV-vis absorption spectra analysis (reference value: 359 nanometer). In short, it runs like this:
(§1)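 Metal binding examined by plate-reader absorbance scan using CuCl2, ZnCl2, AlCl3, FeSO4, CuCl and Fe(NO3)3 as metal sources.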

The target in series [2] is T1, Amine oxidase [flavin-containing] B (Homo sapiens, UniProt P27338).
T1 sequence (P27338 whole entry): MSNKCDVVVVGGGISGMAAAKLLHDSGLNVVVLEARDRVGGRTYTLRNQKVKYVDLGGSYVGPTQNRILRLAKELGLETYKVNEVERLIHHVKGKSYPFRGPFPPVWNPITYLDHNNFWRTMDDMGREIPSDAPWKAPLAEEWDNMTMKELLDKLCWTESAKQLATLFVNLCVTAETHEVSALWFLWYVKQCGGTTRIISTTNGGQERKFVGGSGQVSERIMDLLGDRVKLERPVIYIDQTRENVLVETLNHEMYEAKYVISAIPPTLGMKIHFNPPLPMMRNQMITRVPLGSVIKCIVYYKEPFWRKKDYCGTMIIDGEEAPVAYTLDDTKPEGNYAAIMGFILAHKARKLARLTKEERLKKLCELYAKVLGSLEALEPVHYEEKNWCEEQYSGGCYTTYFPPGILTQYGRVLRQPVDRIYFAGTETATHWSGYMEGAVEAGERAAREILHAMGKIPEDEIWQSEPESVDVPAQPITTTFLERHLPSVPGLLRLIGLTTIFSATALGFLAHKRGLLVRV
In words: biochemical. In kind it is cell-based.

The target of series [3] is Acetylcholinesterase (AChE) (Electrophorus electricus, UniProt O42275). In words: Inhibition of electric eel AChE at 25 uM using acetylthiocholine iodide as substrate incubated for 15 mins by Ellman's method relative to control. The conditions noted are these: electric eel acetylcholinesterase (isolated enzyme), probe acetylthiocholine iodide.
In series [4] the test system is PC-12. Nature of the series: Neuroprotective activity against H2O2-induced cell death in rat PC12 cells assessed as cell viability at 1 uM pretreated for 2 hrs followed by H2O2 addition measured after 30 mins by MTT assay (reference value: 49.6%). In kind it is functional. The conditions noted are these: read-out: Activity. In general terms: Tetrazolium assays rely on reduction of a dye to a coloured formazan, in cell work by metabolically active cells.

Series [5] is described as follows: Metal chelating activity of the compound assessed as formation of Al3+-compound complex by measuring red shift in maximum absorption at 37.5 uM after 30 mins by UV-vis absorption spectra analysis (reference value: 359 nanometer). In short, it runs like this: as §1
Series [6] can be described thus: Toxicity in Kunming mouse assessed as abnormal behavior at 20 to 500 mg/kg measured up to 14 days. In kind it is organism-based. The conditions noted are these: in vivo, 336 h.
The subject of series [7] is Mus musculus. In words: Reversal of scopolamine-induced memory cognitive memory impairment in Kunming mouse assessed as change in spontaneous alteration behavior at 23.4 mg/kg, ig pretreated for 30 mins followed by scopolamine challenge and after 30 mins by Y-maze test (reference value: 45.6%). In kind it is functional.
The nature of series [8]: Metal chelating activity of the compound assessed as formation of Zn2+-compound complex at 37.5 uM after 30 mins by UV-vis absorption spectra analysis. In short, it runs like this:
as §1

The target of series [9] is Cholinesterase (Equus caballus) (UniProt P81908). In words: Reversible inhibition of equine serum BuChE assessed as enzyme activity at IC50 using butyrylthiocholine iodide as substrate by Ellman's method relative to control. The arrangement: scale not given: the % may be the effect or the level left. Background: In Ellman's method for cholinesterases, released thiocholine reacts with DTNB.

Activity calls are given as the source filed them. No cut-off for these calls is given here.

Cholinesterase (Equus caballus), sequence (P81908 whole entry): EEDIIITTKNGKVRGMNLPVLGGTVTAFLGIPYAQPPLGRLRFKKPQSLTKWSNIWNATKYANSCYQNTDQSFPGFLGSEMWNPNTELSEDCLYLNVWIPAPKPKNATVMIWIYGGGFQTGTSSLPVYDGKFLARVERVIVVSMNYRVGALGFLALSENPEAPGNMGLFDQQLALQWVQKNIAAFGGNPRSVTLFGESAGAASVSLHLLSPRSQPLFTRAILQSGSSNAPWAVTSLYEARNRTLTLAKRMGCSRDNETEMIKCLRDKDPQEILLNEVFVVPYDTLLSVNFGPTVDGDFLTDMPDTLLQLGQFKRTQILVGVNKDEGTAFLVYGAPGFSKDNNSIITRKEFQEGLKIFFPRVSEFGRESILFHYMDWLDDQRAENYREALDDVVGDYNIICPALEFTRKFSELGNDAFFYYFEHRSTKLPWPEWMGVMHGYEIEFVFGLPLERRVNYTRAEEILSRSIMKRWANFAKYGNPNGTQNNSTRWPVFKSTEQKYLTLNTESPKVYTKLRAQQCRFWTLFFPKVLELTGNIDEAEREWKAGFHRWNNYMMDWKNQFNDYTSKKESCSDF
Acetylcholinesterase (AChE), sequence (O42275 whole entry): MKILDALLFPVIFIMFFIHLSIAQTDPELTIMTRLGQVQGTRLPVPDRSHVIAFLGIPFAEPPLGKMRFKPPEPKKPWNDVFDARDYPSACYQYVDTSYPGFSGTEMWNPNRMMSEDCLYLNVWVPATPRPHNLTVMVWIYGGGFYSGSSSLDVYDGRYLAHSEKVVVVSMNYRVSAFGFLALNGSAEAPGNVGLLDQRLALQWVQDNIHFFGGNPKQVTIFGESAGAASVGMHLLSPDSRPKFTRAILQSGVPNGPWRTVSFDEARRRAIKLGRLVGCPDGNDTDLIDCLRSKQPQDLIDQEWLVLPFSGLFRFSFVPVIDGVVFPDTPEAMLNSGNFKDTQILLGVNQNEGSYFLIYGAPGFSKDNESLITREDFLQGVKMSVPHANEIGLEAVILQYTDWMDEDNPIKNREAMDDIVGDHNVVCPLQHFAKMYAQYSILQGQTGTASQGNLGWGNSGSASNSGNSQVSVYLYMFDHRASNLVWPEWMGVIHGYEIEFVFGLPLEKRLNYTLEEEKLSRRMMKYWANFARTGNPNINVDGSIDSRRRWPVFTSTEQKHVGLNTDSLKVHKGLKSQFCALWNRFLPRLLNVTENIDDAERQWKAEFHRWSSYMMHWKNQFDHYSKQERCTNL

With `CCN(C)C(=O)Oc1cccc(/C=C/C(=O)c2ccccc2O)c1`, the Activity in [1] is 435 nm; in series [5], 428 nm; in series [6] it was “Non-Toxic”; in series [7] it was 59.5%; in series [9] it was 50.1%. The molecule also registered a concentration for half-maximal inhibition (IC50) in series [2] of 1300 nM. Also, the inhibition at 0.25 h, 25 µM in series [3] turned out to be 26.2%. In series [4], the viability at 1 µM amounted to 62.9%. In [8], the outcome was inactive.

In general, IC50 refers to the concentration that gives 50% inhibition. As usually defined, the inhibition is the change of the read-out against control, counted positive when it falls.

The record behind these values is ChEMBL document CHEMBL4364279, “Design, synthesis, in-silico and biological evaluation of novel chalcone-O-carbamate derivatives as multifunctional agents for the treatment of Alzheimer's disease” (Eur J Med Chem, 2019).
